According to PubChem BioAssay:
Activity calls are given as the source filed them.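 The calls were made as follows, unless noted: active = viability at or under a set limit in both replicates, limit being median viability minus 3 SD (cut at about 48% in these data, passing the limit was not always enough); inconclusive = at or under the limit in just one replicate; inactive = at or above the limit in both replicates.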

Legend:
[1] = reducers of endogenous Her2 protein level, primary screen, SKBR3 breast tumor cells, AlphaScreen, ATP viability (AID 461;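 active = Her2 level under about 52% in both replicate screens, with viability over 70% of control, limit read from the data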;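 as to Her2 level: lower value means less Her2 protein in the cells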;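 as to viability: percent of carrier control wells set as 100% viability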); conditions: 18-24 h, measured here: SKBR3 viability, ATP luminescence, at 10 µM
[2] = molecular target: Receptor tyrosine-protein kinase erbB-2 (Homo sapiens) (UniProt P04626); assay: as above; conditions: 18-24 h, at 10 µM, stronger effect = lower value
Sequence of Receptor tyrosine-protein kinase erbB-2 (Homo sapiens) (P04626 whole entry, looked up): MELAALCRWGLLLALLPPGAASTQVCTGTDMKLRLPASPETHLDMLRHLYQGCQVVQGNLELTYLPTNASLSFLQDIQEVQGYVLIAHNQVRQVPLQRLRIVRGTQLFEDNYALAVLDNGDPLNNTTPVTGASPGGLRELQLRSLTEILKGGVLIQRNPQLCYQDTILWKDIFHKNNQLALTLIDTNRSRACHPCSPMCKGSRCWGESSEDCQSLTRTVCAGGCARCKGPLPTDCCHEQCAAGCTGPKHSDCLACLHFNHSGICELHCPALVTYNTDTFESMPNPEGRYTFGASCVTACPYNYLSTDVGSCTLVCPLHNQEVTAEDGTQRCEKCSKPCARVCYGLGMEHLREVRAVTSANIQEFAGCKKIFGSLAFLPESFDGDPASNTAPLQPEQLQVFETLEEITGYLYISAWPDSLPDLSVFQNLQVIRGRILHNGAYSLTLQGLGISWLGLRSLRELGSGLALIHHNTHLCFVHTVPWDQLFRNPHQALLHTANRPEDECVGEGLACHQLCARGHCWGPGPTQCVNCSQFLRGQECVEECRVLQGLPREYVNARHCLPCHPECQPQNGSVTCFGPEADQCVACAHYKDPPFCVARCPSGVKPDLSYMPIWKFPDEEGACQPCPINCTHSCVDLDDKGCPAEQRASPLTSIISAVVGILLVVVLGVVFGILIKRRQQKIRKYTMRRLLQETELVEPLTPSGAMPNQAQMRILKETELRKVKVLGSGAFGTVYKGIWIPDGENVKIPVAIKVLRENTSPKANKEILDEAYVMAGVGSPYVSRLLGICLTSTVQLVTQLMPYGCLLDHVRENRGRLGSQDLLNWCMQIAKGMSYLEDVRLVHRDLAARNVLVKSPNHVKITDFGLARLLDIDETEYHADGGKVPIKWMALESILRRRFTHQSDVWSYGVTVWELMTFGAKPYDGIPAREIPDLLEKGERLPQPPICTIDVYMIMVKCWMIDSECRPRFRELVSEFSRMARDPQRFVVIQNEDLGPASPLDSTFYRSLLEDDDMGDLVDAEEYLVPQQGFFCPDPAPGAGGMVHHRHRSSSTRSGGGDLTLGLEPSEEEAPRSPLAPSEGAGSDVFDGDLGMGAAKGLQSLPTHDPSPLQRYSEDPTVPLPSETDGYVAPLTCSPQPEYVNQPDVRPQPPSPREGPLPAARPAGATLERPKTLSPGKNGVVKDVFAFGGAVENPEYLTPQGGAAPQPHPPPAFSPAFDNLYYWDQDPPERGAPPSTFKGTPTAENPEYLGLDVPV

[3] = SK-BR-3 cell growth inhibitors, pilot screen, 24 h, human (AID 572;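 active = viability at or below 10% of carrier control in both of two separate runs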;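 also: compound exposure lasted between 18 and 24 h rather than exactly 24 h; 100% = carrier-treated control wells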); conditions: SK-BR-3 viability, CellTiter-Glo luminescence, at 10 µM, stronger effect = lower value
[4] = HUVEC growth inhibition – cell-based, human, primary screen (AID 575;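 active = viability at or below 30% in both replicate assays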;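 also: 100% = median of untreated cell wells with 0.1% DMSO on each plate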); conditions: HUVEC proliferation, CellTiter-Glo luminescence, 72 h; at 10 µM; stronger effect = lower value
How it was run: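 System: primary human umbilical vein endothelial cells; Quantity: 1250 endothelial cells in each well; Buffer or medium: supplemented EBM, 2% fetal bovine serum; Doses: one dose, 10 µM final, 0.1% DMSO; Incubation: 72 h compound incubation; Technique: ATP-based CellTiter-Glo luminescent read; Evaluation: percent of median DMSO-control luminescence; Controls: vehicle and MePR control wells.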

[5] = growth inhibitors of H69AR lung tumor, primary screen, human, duplicate replicates (AID 580); conditions: H69AR lung tumor cells viability, ATP luminescence, 72 h; at 10 µM; stronger effect = lower value;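 also: 100% = mean luminescence of untreated wells and 0% = no signal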
[6] = reversal of MRP1-mediated doxorubicin resistance, pilot screen, H69AR cells, doxorubicin co-treatment (AID 601;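 active = viability loss from added drug above about 55%, and viability with drug at most 40%, in both replicates, limit read from the data, passing the limit was not always enough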); conditions: CellTiter-Glo, 72 h, at 10 µM; for differential viability (reversal): stronger effect = higher value
[7] = 384-well plate pilot, post-Golgi transport modulator project, inhibition of yeast transport mutant growth (AID 636; in the data active = inhibition above about 31%); conditions: absorbance 615 nm, about 18 h, stronger effect = higher value
[8] = growth suppression of yeast trafficking mutant, preliminary HTS, modulators of trafficking downstream of Golgi apparatus project, 1536-format plate, OD 615 nm (AID 637; in the data active = inhibition above about 30%); conditions: yeast transport mutant growth, absorbance 615 nm, 18 h; stronger effect = higher value
[9] = H69AR cells + 2 uM doxorubicin, measured here: viability with 2 uM doxorubicin, stronger effect = lower value
[10] = H69AR cells, compound alone cytotoxicity

Row | Compound | viability [1] | Her2 level [2] | viability [3] | viability [4] | viability [5] | differential viability (reversal) ([6]; H69AR cells + 2 uM doxorubicin) | viability [6, 9] | viability [6, 10] | inhibition [7] | inhibition [8]
1 | CC(=O)Nc1ccn(-c2ccccc2)n1 | 83% | 105% (inactive) | 83% (inactive) | 97.9% (inactive) | 93.6% (inactive) | -4.04% (inactive) | 97.6% | 93.6% | 0% (inactive) | -6.77% (inactive)
2 | Cc1cc2c(c(=O)o1)C(C13C=CC(CC1)C3)C(C#N)=C(N)O2 (stereo not given) | 124% | 94.5% (inactive) | 124% (inactive) | 90.1% (inactive) | 99.8% (inactive) | 13.2% (inactive) | 86.6% | 99.8% | -6.4% (inactive) | -5.97% (inactive)
3 | O=C1CC(c2ccco2)CC(O)=C1C=NCC1NCCc2ccccc21 (stereo not given) | 78.5% | 98.5% (inactive) | 78.5% (inactive) | 91.5% (inactive) | 90.7% (inactive) | -3.47% (inactive) | 94.1% | 90.7% | -0.92% (inactive) | 7.14% (inactive)
4 | Cc1ccc(S(=O)(=O)C2(C(=O)N3CCCCCC3)CC2)cc1 | 96.5% | 83% (inactive) | 96.5% (inactive) | 93.8% (inactive) | 107% (inactive) | 1.4% (inactive) | 105% | 107% | -2.73% (inactive) | -0.95% (inactive)
5 | CCOC(=O)c1cccc(NC(=O)CSc2nc3cccnc3n2C)c1 | 86.5% | 94.5% (inactive) | 86.5% (inactive) | 71.4% (inactive) | 93.2% (inactive) | -1.5% (inactive) | 94.7% | 93.2% | -5.14% (inactive) | 1.8% (inactive)
6 | O=C(CCn1c(=O)oc2ccccc21)NCCN1CCc2ccccc2C1 | 77% | 79% (inactive) | 77% (inactive) | 95.2% (inactive) | 94.4% (inactive) | 16% (inactive) | 78.4% | 94.4% | -2.24% (inactive) | 3.02% (inactive)
7 | Cc1ccccc1OCc1nc2ccccc2c(=O)n1/N=C/c1ccco1 | 102% | 100% (inactive) | 102% (inactive) | 71% (inactive) | 104% (inactive) | 8.3% (inactive) | 95.3% | 104% | 0.53% (inactive) | -2.9% (inactive)
8 | O=C(CSc1nc(O)cc(=O)n1-c1ccccc1)N1CCCCC1 | 100% | 77% (inactive) | 100% (inactive) | 80.8% (inactive) | 98.8% (inactive) | 2.4% (inactive) | 96.4% | 98.8% | -6.44% (inactive) | 3.97% (inactive)
9 | O=C1c2ccccc2C(=O)N1CCCn1nnc(-c2ccc(N3CCOCC3)cc2)n1 | 110% | 90.5% (inactive) | 110% (inactive) | 103% (inactive) | 95.9% (inactive) | 0.795% (inactive) | 95.1% | 95.9% | -4.53% (inactive) | -4.43% (inactive)
10 | Cc1cc(Nc2ccccc2F)n2ncnc2n1 | 101% | 97.5% (inactive) | 101% (inactive) | 99% (inactive) | 97.1% (inactive) | 8.83% (inactive) | 88.3% | 97.1% | -0.67% (inactive) | 0.16% (inactive)
11 | CCC(C)OC(=O)c1[nH]c2c(c1C)C(=O)CC(c1ccc(N(C)C)cc1)C2 (stereo not given) | 88.5% | 73% (inactive) | 88.5% (inactive) | 57.9% (inactive) | 27.6% (active) | -47.7% (inactive) | 75.3% | 27.6% | -2.93% (inactive) | 24.8% (inactive)
12 | CCCCCCNS(=O)(=O)c1ccc(Cl)s1 | 85% | 86.5% (inactive) | 85% (inactive) | 81.9% (inactive) | 89.1% (inactive) | 1.29% (inactive) | 87.8% | 89.1% | -4.4% (inactive) | 22.9% (inactive)
13 | CCN1CCN(CCNC(=O)c2cn(C(C)c3ccccc3F)nn2)CC1 (stereo not given) | 122% | 98.5% (inactive) | 122% (inactive) | 82.3% (inactive) | 96.4% (inactive) | 8.63% (inactive) | 87.8% | 96.4% | -2.73% (inactive) | -4.6% (inactive)
14 | Cc1cc(NCCN2CCOCC2)n2nc(C)c(-c3ccccc3)c2n1 | 102% | 87% (inactive) | 102% (inactive) | 91.1% (inactive) | 96.4% (inactive) | 12.8% (inactive) | 83.6% | 96.4% | -0.52% (inactive) | -3.33% (inactive)
15 | COC(=O)c1ccccc1NC(=O)Nc1cc(C)cc(C)n1 | 96% | 86% (inactive) | 96% (inactive) | 103% (inactive) | 102% (inactive) | 6.95% (inactive) | 94.8% | 102% | -1.58% (inactive) | -1.9% (inactive)
16 | COc1cccc(CN=CC2=C(O)CC(C)(C)CC2=O)c1OC | 106% | 114% (inactive) | 106% (inactive) | 101% (inactive) | 100% (inactive) | -0.91% (inactive) | 101% | 100% | -1.69% (inactive) | -7.54% (inactive)

Row | Compound | viability [1] | Her2 level [2] | viability [3] | viability [4] | viability [5] | differential viability (reversal) ([6]; H69AR cells + 2 uM doxorubicin) | viability [6, 9] | viability [6, 10] | inhibition [7] | inhibition [8]
17 | Cc1nnc(SCC(=O)NC(C)(C)C)n1CCc1ccccc1 | 93.5% | 92.5% (inactive) | 93.5% (inactive) | 105% (inactive) | 95.6% (inactive) | 4.22% (inactive) | 91.4% | 95.6% | -6.53% (inactive) | 5.65% (inactive)
18 | CCCCn1c(CN(C)Cc2ccccc2)nc2c1c(=O)n(C)c(=O)n2C | 83% | 101% (inactive) | 83% (inactive) | 71.1% (inactive) | 71.6% (inactive) | -7.99% (inactive) | 79.6% | 71.6% | -3.24% (inactive) | -0.63% (inactive)
19 | CCOC(=O)N1CCC(N2C(=O)c3ccccc3C2Nc2cccnc2)CC1 (stereo not given) | 91.5% | 104% (inactive) | 91.5% (inactive) | 112% (inactive) | 85.7% (inactive) | 0.11% (inactive) | 85.6% | 85.7% | -2.05% (inactive) | -3% (inactive)
20 | Cc1cc(C)c2cc(CN(CC3CCCO3)C(=O)NC3CCCCC3)c(=O)[nH]c2c1 (stereo not given) | 78.5% | 89.5% (inactive) | 78.5% (inactive) | 92% (inactive) | 73.4% (inactive) | -2.42% (inactive) | 75.8% | 73.4% | -0.13% (inactive) | 15.8% (inactive)
21 | COc1ccc(N2C(=O)C3CCCN3C2c2ccc(F)cc2)cc1Cl (stereo not given) | 102% | 93.5% (inactive) | 102% (inactive) | 84.2% (inactive) | 87.4% (inactive) | -1.33% (inactive) | 88.7% | 87.4% | 0.39% (inactive) | -6.94% (inactive)
22 | COc1ccc(Cl)cc1NC(=O)COc1cccc(-n2cnnn2)c1 | 110% | 80% (inactive) | 110% (inactive) | 98.5% (inactive) | 86.4% (inactive) | 4.85% (inactive) | 81.5% | 86.4% | -5.87% (inactive) | 1.61% (inactive)
23 | O=C(CCCn1c(=S)[nH]c2cc3c(cc2c1=O)OCO3)N1CCN(c2ccccc2F)CC1 | 77% | 95% (inactive) | 77% (inactive) | 68% (inactive) | 83.7% (inactive) | -9.88% (inactive) | 93.6% | 83.7% | -4.32% (inactive) | -2.95% (inactive)
24 | CCOC(=O)N1CCN(Cc2ccccc2F)CC1 | 102% | 81% (inactive) | 102% (inactive) | 98.1% (inactive) | 85% (inactive) | -2.15% (inactive) | 87.2% | 85% | -7.33% (inactive) | 2.3% (inactive)
25 | COc1ccc(C2C=C(c3ccccc3)Nc3ncnn32)cc1 (stereo not given) | 92.5% | 94.5% (inactive) | 92.5% (inactive) | 110% (inactive) | 101% (inactive) | 1.29% (inactive) | 100% | 101% | -3.65% (inactive) | 3.65% (inactive)
26 | COc1ccc2c(=O)c3c(=O)n(Cc4ccco4)c(-c4cc(OC)c(OC)c(OC)c4)nc3oc2c1 | 67% | 82.5% (inactive) | 67% (inactive) | 67.9% (inactive) | 36.1% (active) | -1.67% (inactive) | 37.8% | 36.1% | -2.53% (inactive) | -10% (inactive)
27 | CCN(CC)S(=O)(=O)c1ccc2oc(C(=O)O)c(C)c2c1 | 108% | 100% (inactive) | 108% (inactive) | 102% (inactive) | 103% (inactive) | 10.4% (inactive) | 92.2% | 103% | -0.4% (inactive) | 4.43% (inactive)
28 | CO/C([O-])=N/c1c[n+](-c2ccc(C)cc2)no1 | 100% | 92.5% (inactive) | 100% (inactive) | 109% (inactive) | 90.5% (inactive) | -0.875% (inactive) | 91.3% | 90.5% | -6.49% (inactive) | 7.38% (inactive)
29 | O=C(Nc1ccc2c(c1)OCO2)C(c1ccccc1)N1CCC2(CC1)OCCO2 (stereo not given) | 96.5% | 101% (inactive) | 96.5% (inactive) | 82.6% (inactive) | 96.3% (inactive) | 7.72% (inactive) | 88.6% | 96.3% | -3.78% (inactive) | 14.9% (inactive)
30 | COc1cc(C2C(C#N)=C(C)NC3=C2C(=O)CC(C)(C)C3)ccc1O (stereo not given) | 100% | 84% (inactive) | 100% (inactive) | 94.7% (inactive) | 101% (inactive) | 3.54% (inactive) | 97.1% | 101% | -6.13% (inactive) | -7.46% (inactive)
31 | O=C(CSc1nnnn1C1CCCC1)N1CCN(C(=O)c2ccco2)CC1 | 82% | 89.5% (inactive) | 82% (inactive) | 105% (inactive) | 105% (inactive) | 1.94% (inactive) | 103% | 105% | -3.11% (inactive) | 4.59% (inactive)
32 | CS(=O)(=O)N(CC(=O)Nc1cccc(F)c1)Cc1ccccc1 | 78.5% | 87.5% (inactive) | 78.5% (inactive) | 87.5% (inactive) | 103% (inactive) | 13.1% (inactive) | 90% | 103% | -3.78% (inactive) | 2.3% (inactive)
